Source: PubChem (Johns Hopkins Ion Channel Center)
Rows were chosen to be rich in hits. Some 2.3% of all compounds tested hit in one or more screens of this group.
TRPC4 potent = TRPC4 (mouse) allosteric potentiation; Q9QUQ5; HEK293 TRPC4beta/mu-opioid, DAMGO EC20, Fluo-4 Ca2+ flux; stronger effect = higher value; B-score at 10 µM; 0.42% of 310,000 active;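 active = B-score of calcium response area above 5 SD of library B-scores, with initial fluorescence ratio within 5 SD of library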;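 also: B-score of integrated fluorescence ratio over time as area under calcium response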
Target sequence (Q9QUQ5 whole entry, looked up): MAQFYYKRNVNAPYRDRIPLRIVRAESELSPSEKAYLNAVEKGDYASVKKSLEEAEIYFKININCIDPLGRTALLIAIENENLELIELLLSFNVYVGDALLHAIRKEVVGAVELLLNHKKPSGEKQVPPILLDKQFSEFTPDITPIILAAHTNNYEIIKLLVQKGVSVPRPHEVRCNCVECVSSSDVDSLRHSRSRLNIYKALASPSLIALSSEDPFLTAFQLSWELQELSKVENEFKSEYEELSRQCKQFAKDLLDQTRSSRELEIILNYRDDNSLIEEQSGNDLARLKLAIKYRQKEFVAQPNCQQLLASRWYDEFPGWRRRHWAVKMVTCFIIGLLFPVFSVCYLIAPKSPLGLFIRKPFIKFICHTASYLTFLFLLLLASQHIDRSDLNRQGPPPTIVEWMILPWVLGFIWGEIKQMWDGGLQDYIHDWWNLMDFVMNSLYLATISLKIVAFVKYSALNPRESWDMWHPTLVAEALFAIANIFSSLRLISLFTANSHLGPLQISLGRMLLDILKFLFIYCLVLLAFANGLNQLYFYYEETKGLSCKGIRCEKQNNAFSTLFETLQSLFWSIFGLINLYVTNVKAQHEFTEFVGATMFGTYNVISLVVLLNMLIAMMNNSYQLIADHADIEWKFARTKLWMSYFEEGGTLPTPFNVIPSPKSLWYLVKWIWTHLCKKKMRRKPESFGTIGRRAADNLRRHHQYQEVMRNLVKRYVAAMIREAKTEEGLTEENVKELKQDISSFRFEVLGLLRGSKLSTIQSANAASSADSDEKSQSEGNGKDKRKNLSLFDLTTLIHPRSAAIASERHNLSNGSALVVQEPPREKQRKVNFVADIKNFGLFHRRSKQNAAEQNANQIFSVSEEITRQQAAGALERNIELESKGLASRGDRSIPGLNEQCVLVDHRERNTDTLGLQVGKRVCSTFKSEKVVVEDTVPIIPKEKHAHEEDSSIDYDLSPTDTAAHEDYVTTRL
TRPC4 inh = inhibitors of mouse TRPC4 channel. Q9QUQ5. HEK293 TRPC4beta/mu-opioid, DAMGO-evoked Fluo4 calcium flux; stronger effect = lower value. B-score at 10 µM. 0.39% of 300,000 active. AID 2247;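 active = B-score over 3 SD under the library average, no early fluorescence shift, positive overall ratio signal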
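test system = HEK293 cells with stable TRPC4beta plus mu-opioid receptor expression | detection = Fluo4 Ca2+ flux fluorescence | read-out = integrated fluorescence ratio relative to baseline, converted to per-well B score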
TRPC6 inh = inhibitors of mouse TRPC6 channel | Q61143 | HEK293-TRPC6, membrane potential dye, ACh-evoked depolarization; stronger effect = lower value | B-score at 10 µM | 1.1% of 310,000 active;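 active = B-score under library mean minus 3 SD, initial fluorescence not abnormally high, positive integrated signal ratio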;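 also: B-score derived from integrated fluorescence ratio over the kinetic read; more negative B-score means stronger inhibition of depolarization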
TRPC6 act = mouse TRPC6 channel activation; 0.13% of 310,000 active; AID 2550; HEK293-TRPC6 membrane potential dye fluorescence; stronger effect = higher value; B-score at 10 µM;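 active = B-score of the integrated fluorescence ratio above library mean plus 3 SD, and starting fluorescence ratio within library mean plus 5 SD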;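 also: higher score means more depolarization so channel activation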
TRPC4 agonist = activators of mouse TRPC4 channel | B-score at 10 µM | AID 2237 | HEK293 TRPC4beta/mu-opioid, Fluo4 calcium fluorescence; stronger effect = higher value | Q9QUQ5 | 0.49% of 310,000 active;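 active = B-score above 5 SD of library B-scores, and initial fluorescence ratio not above library mean plus 5 SD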;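 also: positive B-score marks a calcium rise read as TRPC4 activation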
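Test system: HEK293 cells stably co-expressing mouse TRPC4beta and mu-opioid receptor | Schedule: Fluo4 dye loading 45 min at room temperature, 110 s recording | Measured by: Kinetic Fluo4 calcium fluorescence, 5 s baseline at 1 Hz | Evaluation: B score of integrated ratio | Controls: Buffer (low) and maximal DAMGO (high)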
TRPC4 sel inh 2 = second selectivity test of TRPC6 inhibitors: effect on mouse TRPC4. 42% of 920 active. inhibition, % at 10 µM. shares compounds with TRPC6 inh. HEK293 TRPC4/MOR, membrane potential dye fluorescence; channel activated by saturating DAMGO dose;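 active = compounds whose fluorescence signal differed from control wells by over 3 SD, either direction, in both duplicate plates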
TRPC4 spec = tests whether TRPC6 inhibitors also affect mouse TRPC4. shares compounds with TRPC6 inh. HEK293 TRPC4/mu-opioid, membrane potential fluorescence. 61% of 920 active. activity change, negative = inhibition, % at 10 µM;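 active = rise or fall in signal beyond 3 SD of buffer-only wells in both replicate plates, either sign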;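 also: integrated kinetic ratio of fluorescence range over baseline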
HEK293 MPD ctr 2-1 = second counter-screen for TRPC6 inhibitors: parental HEK293 cells; shares compounds with TRPC6 inh; 31% of 920 active; AID 2779; signal change vs control, % at 10 µM; parental HEK293 membrane potential dye fluorescence; maximal acetylcholine challenge after compound addition;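 active = membrane potential signal moving either way by over 3 SD of the maximum-effect control, in both duplicate plates, meaning non-specific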
HEK293 MPD ctr-1 = counter-screen for TRPC6 inhibitors: effect in parental HEK293 cells | AID 2780 | 60% of 920 active | parental HEK293 membrane potential dye fluorescence | shares compounds with TRPC6 inh | membrane potential signal change, % at 10 µM;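 active = membrane potential signal shifting up or down by more than 3 SD of buffer-only wells, on both duplicate plates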
HEK293 MPD ctr-2 = checks TRPC6 modulator effects in parental HEK293 cells. shares compounds with TRPC6 inh. membrane potential dye fluorescence. membrane potential signal change, % at 10 µM. 51% of 2,400 active. AID 488924;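 active = membrane potential signal moves up or down beyond 5 SD from buffer-only wells, on both duplicate plates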
HEK293 MPD ctr 2-2 = parental HEK293 nonspecific activity of TRPC6 modulators, second screen. shares compounds with TRPC6 inh. membrane potential dye fluorescence; after compound, maximal acetylcholine stimulation. inhibition, % at 10 µM. 14% of 2,400 active;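 active = membrane potential signal drops by more than 5 SD from the mean control signal, in both duplicate plates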;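 also: plate controls were acetylcholine ECmax control wells for no effect and buffer only wells for full effect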
TRPC4/MOR mod = selectivity of TRPC6 modulators against mouse TRPC4; 69% of 2,400 active; HEK293 TRPC4/mu-opioid, membrane potential fluorescence; percent change from control (negative = decrease, positive = increase), % at 10 µM; shares compounds with TRPC6 inh; AID 488927;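 active = membrane potential signal moved up or down beyond 5 SD of buffer control wells, in both duplicate plates, actives on both sides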;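 also: plate controls were assay buffer wells for no effect and DAMGO maximal-effect wells for full effect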
TRPC4/MOR inh 2 = second check of whether TRPC6 modulators also affect mouse TRPC4; AID 488928; inhibition, % at 10 µM; shares compounds with TRPC6 inh; HEK293 TRPC4/mu-opioid, membrane potential dye fluorescence; stimulated with maximal-effect DAMGO; 55% of 2,400 active;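 active = drop in membrane potential signal beyond 5 SD of the control wells in both duplicate plates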;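 also: TRPC4 counter screen for TRPC6 hits run under conditions tuned for TRPC6 not TRPC4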
TRPC6 block conf = mouse TRPC6 inhibitor confirmation | shares compounds with TRPC6 inh | HEK293-TRPC6, membrane potential dye, ACh-evoked depolarization | inhibition, % at 10 µM | 43% of 3,300 active | AID 488960;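 active = fluorescence ratio falls more than 5 SD below the full-stimulation control mean, in both duplicate runs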;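 also: integrated fluorescence ratio of peak minus minimum over baseline after agonist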
TRPC6 act confirm = confirmation of mouse TRPC6 activators; shares compounds with TRPC6 inh; HEK293-TRPC6 membrane potential dye fluorescence, FDSS; activation, % at 10 µM; 11% of 2,800 active; AID 488961;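 active = ratio signal rise beyond 5 SD above unstimulated control wells' mean, seen in both duplicate runs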;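 also: plate controls were buffer EC0 wells for no effect and acetylcholine ECmax response for full effect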
An asterisk follows results filed as active; i = inactive; x = no result given; + = active, no number.

SMILES	TRPC4 potent	TRPC4 inh	TRPC6 inh	TRPC6 act	TRPC4 agonist	HEK293 MPD ctr-2	HEK293 MPD ctr 2-2	TRPC4/MOR mod	TRPC4/MOR inh 2	TRPC6 block conf	TRPC6 act confirm	others
CCN1/C(=C/C=C/C=C/c2sc3ccccc3[n+]2CC)Sc2ccccc21	i	i	i	i	i	x	x	x	x	x	x
COCC(=O)NC1CC2CCCC(C1)N2Cc1ccccc1 (configuration not stated)	i	i	i	i	i	x	x	x	x	x	x
O=C(NC1CCCCC1)N1CCCC(c2nc(-c3cccs3)no2)C1 (configuration not stated)	i	i	i	i	i	x	x	x	x	x	x
COc1ccc(C2CCCN2CC(O)COc2ccccc2C(C)C)cc1 (configuration not stated)	i	i	i	i	i	x	x	x	x	x	x
Cc1nnc2ccc(-c3cccc(NC(=O)c4ccc(Cl)nc4)c3)nn12	i	i	-5.8*	i	i	i	i	-16%*	37%*	48%*	i
N#CCc1nn(-c2ccccc2)c2ncnc(N)c12	i	i	i	i	i	x	x	x	x	x	x
CCN(CC)CCCN(C(=O)c1cccc(C)c1)c1nc(-c2ccc(OC)cc2)cs1	i	i	-6.1*	i	i	i	i	-14%*	86%*	83%*	i
CCOC(=O)/C(=C/C=C1\Sc2cc(C)c(C)cc2N1CC)C(C)=O	i	i	-5*	i	i	+	+	282%*	52%*	i	x
CCn1c2c(c(=N)c3ccccc31)CCC2	i	i	-11*	i	i	x	x	x	x	72%*	i	TRPC4 sel inh 2=68%*;TRPC4 spec=-34%*;HEK293 MPD ctr 2-1=-12%*;HEK293 MPD ctr-1=-593%*
Cc1cccc(NC(=O)C(Cc2ccccc2)c2nn[nH]n2)c1C (configuration not stated)	i	i	i	i	i	x	x	x	x	x	x
CCN(CC)c1nc2ccccc2c(N)c1-c1ccccc1	i	-7*	-6.9*	i	i	x	x	x	x	i	i	TRPC4 sel inh 2=42%*;TRPC4 spec=14%*;HEK293 MPD ctr 2-1=i;HEK293 MPD ctr-1=9.3%*
Cn1cc(S(=O)(=O)N2CCOCC2)cc1C(=O)NCc1ccccc1Cl	i	i	i	i	i	x	x	x	x	x	x
COC(=O)C(N)Cc1ccc(O)c(O)c1 (configuration not stated)	i	i	i	i	i	x	x	x	x	x	x
Cc1cnc(NC(=O)CSC(=S)N2CCOCC2)s1	i	i	i	i	i	x	x	x	x	x	x
CNC(=S)N1CCN(CCNC2=CC(=O)CC(C)(C)C2)CC1	i	i	i	i	i	x	x	x	x	x	x
Cc1cnc(C(=O)N2CCCC(C(=O)c3ccc(Cl)cc3C)C2)cn1 (configuration not stated)	i	i	-5.3*	i	i	i	i	14%*	i	46%*	x
Cc1cc(N2CCN(C(=O)Nc3ccccc3C#N)CC2)c2ccccc2n1	i	i	-6.7*	i	i	-230%*	i	-40%*	44%*	42%*	i
Clc1ccc(C[n+]2cc(-c3ccccc3)n3c2CCCCC3)c(Cl)c1	i	-6*	-6*	i	53*	160%*	i	84%*	92%*	54%*	x
O=S(=O)(c1ccc(Cl)c(NC(=S)N/N=C/c2ccc(O)cc2)c1)N1CCOCC1	i	i	-9.1*	i	i	i	i	i	i	i	i
COc1cccc(NC(=O)Cn2c(=O)c3c(ncn3Cc3ccccc3)n(Cc3ccccc3)c2=O)c1	i	i	i	i	i	x	x	x	x	x	x
Cc1ccc(C)c2[nH]c(=O)c(CN(CCN3CCCC3)C(=O)Nc3cccc(Cl)c3)cc12	i	i	-6.8*	i	i	i	67%*	i	80%*	60%*	i
NC(=Nc1ccccc1)NC(=O)c1nc(Cl)c(N)nc1N	i	i	i	i	i	x	x	x	x	x	x
COc1ccc(-c2cn3cccc(C)c3n2)cc1F	i	i	-8*	i	i	x	x	x	x	i	i	TRPC4 sel inh 2=i;TRPC4 spec=i;HEK293 MPD ctr 2-1=4.5%*;HEK293 MPD ctr-1=-198%*
C=COCCNC(=S)N1CCOCCOCCN(C(=S)NCCOC=C)CCOCC1	i	i	-5*	i	i	i	i	i	40%*	i	i
CN(C)C(CNC(=O)c1c(F)cccc1Cl)c1ccco1 (configuration not stated)	i	i	i	i	i	x	x	x	x	x	x
COc1ccc(CC2(C)OC(c3ccccc3)=NN2C(C)=O)cc1 (configuration not stated)	i	i	i	i	i	x	x	x	x	x	x
COc1cc(NC(=O)Cc2cccs2)c(C(=O)O)cc1OC	i	i	i	i	i	x	x	x	x	x	x
Cc1nnc(NC(=O)CSc2nnc(CCc3nc4ccccc4[nH]3)n2C)s1	i	i	i	14*	i	261%*	i	40%*	i	i	108%*
COCCCn1c(SCC(=O)N2CCOCC2)nc2ccccc2c1=O	i	i	i	i	i	x	x	x	x	x	x
Cc1ccc(OCCCCCCN2CCNCC2)c(Br)c1	i	i	-9*	i	i	x	x	x	x	70%*	i	TRPC4 sel inh 2=52%*;TRPC4 spec=1.3%*;HEK293 MPD ctr 2-1=i;HEK293 MPD ctr-1=6.4%*
